The labels stand for the following.
B1: tRNA (parent)
chain: GUUCCGUUGGCGUAAUGGUAACGCGUCUCCCUCCUAAGGAGAAGACUGCGGGUUCGAGUCCCGUACGGAACG

This sample holds only a part of the variants without activity. A value given as a limit tells only on which side of the number the result lay.

In this data set the parent is B1. Put plainly: yeast fitness relative to wild type (ratio to wild type); higher = fitter; tRNA-Arg(CCU), competitive growth, 37 C, YPD. The gist of the method: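 Gene amplicons from the start population and from each of six end populations were read by 100-nucleotide paired-end sequencing. Those end populations came from pooled Saccharomyces cerevisiae strains carrying tRNA-Arg(CCU) gene variants at the native locus, competed in YPD at 37°C for 24 hours. Fitness relative to wild type was worked out from changes in genotype frequencies. Genotypes needed ≥ 100 starting reads, and estimates < 0.5 were set to 0.5.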
In the case of GUUCCGUCGGCGUAAUGGUAACGCGUCUGCCUCCGAAGGAGAAGACUGCGGGUUCGAGUCUCGUACGGAACG, the yeast fitness was at most 0.5.

For GUUCCGUCGGCGUAAUGGUAACGCGUCUCGCUCCUAAGGAGAAGAAGGAGGAUUCGACUCCCGGGCGGAACG, the yeast fitness was at most 0.5.

Regarding GUUCCGUCGGCGUAAUGGUAACGCGUCUUCCUCCGAAGGAGAAGACUGCGGGUUCGAGUCCUGUACGGAACG, the yeast fitness is at most 0.5.

In the case of GUUCCGUCGGCGUAAUGGUAACGCGUCUCCCUCCUAAGGAGAAGAAUGCGGGUUCGAGUCCCGUACGGAACG, the yeast fitness was determined as 1.01.

Take GUUCCGUCGGCGUAAUGGUAACGCGUCUCCCUCCUAAGGAGAAGAUUGCGGGUUCGAGUCCCGUACGGAACG: the yeast fitness amounted to 1.03.

GUUCCGUCGGCGUAAUGGUAACGCGUCUCCCUCCUAAGGAGAAGAUUGGGGGUUCGAGUCCCGUACGGAACG: the yeast fitness came to 0.701.

On to GUUCCGUCGGCGUAAUGGUAACGCGUCUCCCUCGUAAGGAGAAGACUGCGGGUUCGACUCCUGUACGGAACG, for which the yeast fitness was at most 0.5.

GUUCCGUCGGCGUAAUGGUAACGCGUCUUCCUCCUAAGGAGAAGACUGCGGGUUCGAGUCCCGUACGGAACG: the yeast fitness came to 0.937.

GUUCCGUCGGCGUAAUGGUAACGCGUCUCCCUACUAAGGAGAAGACUGCGGGUUGGAGUCCCGUACGGCACG: the yeast fitness was at most 0.5.

As for GUUCCGUCGGCGUAAUGGUAACGCGUCUCGCUGCUAAGGAGAAGACUGCGGGUUCGAGUCCCGUACGGAACG, the yeast fitness is at most 0.5.

Take GUUCCGUCGGCGUAAUGGUAACGCGUCUCCCUCCUAAGGAGAAGACUGCGGGUUUGAGUCCCAUACGGAACG: the yeast fitness worked out at 0.552.

On to GUUCCGUCGGCGUAAUGGUAACGCGUCUCCCUCCUAAGGAGAAGAAUGCCGGUUCGAGUCCCGUACGGAACG, for which the yeast fitness came out at 0.567.

With GUUCCGUCGGCGUAAUGGUAACGCGUCUCGCUCCUAAGGAGAAGACUGAGGGUUCGAGUCCCGUACGAAACG, the yeast fitness is at most 0.5.

With GUUCCGUCGGCGUAAUGGUAACGCGUCUCCGUCCUAAGGAGAAGGCUGCGGGUUCGAGUCCGGUACGGAACG, the yeast fitness is at most 0.5.

As to GUUCCGUCGGCGUAAUGGUAACGCGUCUCCCUCGUAAGGAGAAGACUGCGGGUUCGAGUCCCGUACGGAACG, the yeast fitness came to 0.574.

With GUUCCGUCGGCGUAAUGGUAACGCGUCUCCCUCCUAAGGAGAAGACUGCGGGUUAGAGUCCCGUACGGAACG, the yeast fitness was 0.739.

As for GUUCCGUCGGCGUAAUGGUAACGCGUCUCCCUCCUAAGGAGAAGACUGCGGGUUCGAGUACCGUACGGAACG, the yeast fitness was 0.737.

On to GUUCCGUCGGCGUAAUGGUAACGCGUCUCCCUCCUAAGGAGAAGACUGUGGGUUCGAGUCACGUACGGAACG, for which the yeast fitness was at most 0.5.

On to GUUCCGUCGGCGUAAUGGUAACGCGUCUGCCUCCUAGGGAGAAGACUGCGGGUUCGAGUCCCGUACCGAACG, for which the yeast fitness was 0.573.

On to GUUCCGUCGGCGUAAUGGUAACGCGUCUCUCUCCUAAGGAGAAGACUGCGGGUUCGAGUCCCGUACGGAACG, for which the yeast fitness stood at 0.935.

Consider GUUCCGUCGGCGUAAUGGUAACGCGUCUCACUCCUAAGGAGAAGACUGCGGGUUCGAGUCCCGUACGGAACG, for which the yeast fitness worked out at 0.948.

In the case of GUUCCGUCGGCGUAAUGGUAACGCGUCUCGCUCCUAAGGAGAAGACUGCGGGUUCGAGUCCCGUACGGAACG, the yeast fitness was determined as 0.674.

GUUCCGUCGGCGUAAUGGUAACGCGUCUCGGUCCUAAGGAGAAGACUGCGGGUUUGAGUCCCGUACGGAACG: the yeast fitness was at most 0.5.

GUUCCGUCGGCGUAAUGGUAACGCGUCUCCCUUCUCAGGAGAGGACUGCGGGUUCGUGUCCCGUACGGAACG: the yeast fitness was at most 0.5.

With GUUCCGUCGGCGUAAUGGUAACGCGUCUCCCUCAUAAGGAGAAGACUGCGGGUUCGAGUCGCGUACGCAACG, the yeast fitness was at most 0.5.

GUUCCGUCGGCGUAAUGGUAACGCGUCUCCCUCCUAAGGAGAAGACUGAGGGUUCGAGUCCCGUACGCAACG: the yeast fitness is at most 0.5.

GUUCCGUCGGCGUAAUGGUAACGCGUCUCCCUUCUAAGGAGAAGACUGCGGGUUCGAGUCCCGUACGGAACG: the yeast fitness was 0.728.

GUUCCGUCGGCGUAAUGGUAACGCGUCUACCUCGUGGGGCGAAGACAGCGGGUUCGAGUCCCGCACGGAACG: the yeast fitness is at most 0.5.

As to GUUCCGUCGGCGUAAUGGUAACGCGUCUCCCUCCUAAGGAGAAGACUGGGGGUUCGGGUCCCGUACGGAACG, the yeast fitness is 0.531.

With GUUCCGUCGGCGUAAUGGUAACGCGUCUCCCUCCUAAGGAGAAGAGUGCGGGUUCGAGUCCCGUACAGAACG, the yeast fitness turned out to be 0.674.

Turning to GUUCCGUCGGCGUAAUGGUAACGCGUCUCGGUCCUAAGGAGAAGACUGCGGGUCCGAGUCGCGUACGGAACG, the yeast fitness is at most 0.5.

Regarding GUUCCGUCGGCGUAAUGGUAACGCGUCUCGGUCCUAAGGAGAAGACUGCGGGUUCGAGUCCCGUAUGGAACG, the yeast fitness is at most 0.5.

Consider GUUCCGUCGGCGUAAUGGUAACGCGUCUACCUCGUGAGGCAAAGACAGCGGGUUCGAGUCCCGCACGGAACG, for which the yeast fitness is at most 0.5.

With GUUCCGUCGGCGUAAUGGUAACGCGUCUCCCUUCUAAGGAGAAGACUGCGGGUUCGAGUCCCGUACGGAUCG, the yeast fitness is at most 0.5.

Consider GUUCCGUCGGCGUAAUGGUAACGCGUCUCAUUCCUAAGGAGAAGACUGCGGGUCCGAGUCCCGUACGGAACG, for which the yeast fitness is at most 0.5.

Turning to GUUCCGUCGGCGUAAUGGUAACGCGUCUCCCUCCUAAGGAGAAGAUUGCGGAUUCGAGUCCCGUACGGAACG, the yeast fitness is at most 0.5.

GUUCCGUCGGCGUAAUGGUAACGCGUCUCCAUCCUAAGGAGGGGACUGCGGGUUCGAGUCCCGUACGCAACG: the yeast fitness is 0.559.

As to GUUCCGUCGGCGUAAUGGUAACGCGUCUCCUUCCUAAGGAGAAGACUGCGGGUUCGAGUCCCGUACGGAACG, the yeast fitness was 1.07.

(Values after the RNAGym collection of RNA variant scans (doi:10.1126/science.aae0568).)
